# Laboratory results published in ChEMBL document CHEMBL1142516, “Design, synthesis, and structure-affinity relationships of novel series of sialosides as CD22-specific inhibitors” (J Med Chem, 2008).
# What was measured:
# [1] = molecular target: T1, B-cell receptor CD22 (Homo sapiens, UniProt P20273); experiment: Binding affinity to biotinylated human CD22-human IgG1 chimeric protein expressed in mouse J558LST6 cells by flow cytometry; assay type: cell-based
# T1 sequence (P20273 whole entry): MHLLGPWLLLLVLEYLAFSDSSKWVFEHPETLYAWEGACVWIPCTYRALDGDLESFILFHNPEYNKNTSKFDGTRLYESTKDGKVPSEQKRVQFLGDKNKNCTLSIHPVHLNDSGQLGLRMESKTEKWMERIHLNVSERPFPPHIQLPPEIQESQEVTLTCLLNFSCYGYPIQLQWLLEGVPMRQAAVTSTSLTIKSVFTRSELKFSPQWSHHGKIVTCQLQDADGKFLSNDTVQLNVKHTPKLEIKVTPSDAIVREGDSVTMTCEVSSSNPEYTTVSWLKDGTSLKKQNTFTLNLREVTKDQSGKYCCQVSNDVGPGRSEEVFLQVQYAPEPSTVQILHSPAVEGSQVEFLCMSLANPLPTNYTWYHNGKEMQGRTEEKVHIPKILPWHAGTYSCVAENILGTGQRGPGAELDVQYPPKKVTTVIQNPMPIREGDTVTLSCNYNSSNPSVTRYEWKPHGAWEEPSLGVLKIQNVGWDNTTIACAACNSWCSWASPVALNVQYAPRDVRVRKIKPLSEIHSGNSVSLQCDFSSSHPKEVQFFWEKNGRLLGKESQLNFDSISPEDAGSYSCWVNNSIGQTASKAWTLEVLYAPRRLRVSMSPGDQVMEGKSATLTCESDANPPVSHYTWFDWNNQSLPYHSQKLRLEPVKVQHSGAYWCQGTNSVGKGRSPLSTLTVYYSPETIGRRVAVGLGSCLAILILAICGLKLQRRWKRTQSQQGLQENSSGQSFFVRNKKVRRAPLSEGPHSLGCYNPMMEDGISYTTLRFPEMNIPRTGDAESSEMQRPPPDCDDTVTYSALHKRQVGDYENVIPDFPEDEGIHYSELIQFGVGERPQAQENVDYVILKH
# Procedure, shortened: (§1)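 IC50 from inhibition of CD22-Fc binding to alpha2,6-sialic acid on ST6GalI-transfected J558L mouse myeloma cells (J558LST6), incubated with CD22-Fc plus varied sialoside concentrations. Detection with Alexa Fluor 647-streptavidin, 30 min on ice, then flow cytometry. % binding = (A−B)/(C−B)×100 using MFI: A, sialoside sample; B, parent J558L; C, untreated J558LST6. IC50 taken as 50% binding inhibition; means of ≥3 independent determinations.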
# [2] = Binding affinity to biotinylated mouse CD22-human IgG1 chimeric protein expressed in mouse J558LST6 cells by flow cytometry; assay type: cell-based; procedure, shortened: as §1
SMILES,IC50 [1] [µM],IC50 [2] [µM]
COc1ccc(O[C@@H]2O[C@H](CO[C@]3(C(=O)O)C[C@H](O)[C@@H](NC(=O)CO)[C@H]([C@H](O)[C@H](O)CNC(=O)c4ccc(-c5ccc(O)cc5)cc4)O3)[C@H](O)[C@H](O)[C@H]2O)cc1,0.4,8.63
COc1ccc(O[C@@H]2O[C@H](CO[C@]3(C(=O)O)C[C@H](O)[C@@H](NC(=O)CO)[C@H]([C@H](O)[C@H](O)CNC(=O)c4ccccc4)O3)[C@H](O)[C@H](O)[C@H]2O)cc1,125,115
COc1ccc(O[C@@H]2O[C@H](CO[C@]3(C(=O)O)C[C@H](O)[C@@H](NC(=O)CO)[C@H]([C@H](O)[C@H](O)CNCc4cc(OC)cc(OC)c4)O3)[C@H](O)[C@H](O)[C@H]2O)cc1,24.8,77.5
COc1ccc(O[C@@H]2O[C@H](CO[C@]3(C(=O)O)C[C@H](O)[C@@H](NC(=O)CO)[C@H]([C@H](O)[C@H](O)CNCc4ccc(-c5ccc(C(=O)O)cc5)cc4)O3)[C@H](O)[C@H](O)[C@H]2O)cc1,43,10
